The results in this text go back to ChEMBL document CHEMBL1128446, “Pyrazinoic acid esters with broad spectrum in vitro antimycobacterial activity” (1995).

Values after ≈ are worked out from the molar mass of the structure shown.

As usually defined, the MIC is the lowest concentration that inhibits growth of the organism.

Common to all, as to assay type: functional
Assay [1] has as its system Mycobacterium tuberculosis. Nature of the assay: Minimum Inhibitory Concentration against Mycobacterium tuberculosis ATCC 35801. An outline of the steps:
(§1)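 Broth macrodilution in tubes of modified Middlebrook 7H10 broth (agar and malachite green omitted) with 10% OADC and 0.05% Tween 80 at pH 5.8. Cultures were grown 3 days at 37 °C on a rotary shaker, then diluted with 7H10 broth to 1 Klett unit/mL. Stocks were made in water or DMSO and filter-sterilised; 2-fold serial dilutions were tested. Tubes shaken 7–10 days at 37 °C, with a drug-free control. MIC = lowest concentration (μg/mL) with no visible turbidity.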

Assay [2] deals with Mycobacterium avium. Nature of the assay: Minimum Inhibitory Concentration against clinical isolates of Mycobacterium avium complex ATCC 49601. An outline of the steps:
as §1

The subject of assay [3] is Mycobacterium tuberculosis. Nature of the assay: Minimum Inhibitory Concentration against Mycobacterium tuberculosis ATCC 27294. In a few lines: as §1
The test system of assay [4] is Mycobacterium avium. Nature of the assay: Minimum Inhibitory Concentration in clinical isolates against Mycobacterium avium complex 101. An outline of the steps:
as §1

Assay [5] has as its system Mycobacterium kansasii. Nature of the assay: Minimum Inhibitory Concentration against clinical isolates of Mycobacterium kansasii S. An outline of the steps: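 Grown 3 days at 37 °C on a rotary shaker in modified Middlebrook 7H10 broth (agar and malachite green omitted) with 10% OADC and 0.05% Tween 80. Diluted to 1 Klett unit/mL. Tubes held serial 2-fold dilutions in 7H10 broth at pH 5.8, from stocks in water or DMSO, and were shaken at 37 °C for 7–10 days with a drug-free control. MIC was the lowest concentration with no visible turbidity.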

The subject of assay [6] is Mycobacterium avium. Nature of the assay: Minimum Inhibitory Concentration in clinical isolates against Mycobacterium avium complex ATCC 49601. An outline of the steps: as §1
Where [7] appears, read: Mycobacterium tuberculosis, ATCC 27294, read-out: MIC.

For `CCCCCCC(C)OC(=O)c1cnc(F)cn1` (centres undefined), the MIC in assay [1] is 4 µg/mL (≈ 15.7 µM); in assay [2] it was 64 µg/mL (≈ 252 µM); in assay [3] (setting [7]) it was 2 µg/mL (≈ 7.86 µM); in assay [4] it was 32 µg/mL (≈ 126 µM); in assay [5], < 0.03 µg/mL.

Regarding `CCCCCCCC(C)OC(=O)c1cnc(Cl)cn1` (centres undefined), the minimal inhibitory concentration (MIC) in assay [1] was 0.5 µg/mL (≈ 1.76 µM); in assay [2] it was 32 µg/mL (≈ 112 µM); in assay [3] (setting [7]) it was 1 µg/mL (≈ 3.51 µM); in assay [4], 32 µg/mL (≈ 112 µM); in assay [5], < 0.03 µg/mL.

In the case of `CCCCCCCOC(=O)c1cnc(C)cn1`, the MIC was found to be 0.25 µg/mL (≈ 1.06 µM) in assay [1]; 32 µg/mL (≈ 135 µM) in assay [2]; 0.5 µg/mL (≈ 2.12 µM) in assay [3] (setting [7]); 32 µg/mL (≈ 135 µM) in assay [4]; 4 µg/mL (≈ 16.9 µM) in assay [5].

Take `CCCCOC(=O)c1cnc(Cl)cn1`: the MIC in assay [1] was 0.5 µg/mL (≈ 2.33 µM); in assay [2] it was 128 µg/mL (≈ 596 µM); in assay [3] (setting [7]), 0.25 µg/mL (≈ 1.16 µM); in assay [4] it was 64 µg/mL (≈ 298 µM); in assay [5] it was < 1 µg/mL.

Take `CCCCCCCCC(C)(CCCC)OC(=O)c1cnc(Cl)cn1` (centres undefined): the MIC is 16 µg/mL (≈ 45.1 µM) in assay [1]; > 64 µg/mL in assay [2]; 16 µg/mL (≈ 45.1 µM) in assay [3] (setting [7]); > 64 µg/mL in assay [4]; 16 µg/mL (≈ 45.1 µM) in assay [5].

`CCCCCCCCCCOC(=O)c1cnccn1`: the MIC in assay [1] worked out at 0.25 µg/mL (≈ 0.946 µM); in assay [2] it was 8 µg/mL (≈ 30.3 µM); in assay [3] (setting [7]), 0.5 µg/mL (≈ 1.89 µM); in assay [4], 32 µg/mL (≈ 121 µM); in assay [5], 0.25 µg/mL (≈ 0.946 µM).

On to `CCCCCCCCCOC(=O)c1cnc(C)cn1`, for which the MIC in assay [1] was determined as 1 µg/mL (≈ 3.78 µM); in assay [2] it was 32 µg/mL (≈ 121 µM); in assay [3] (setting [7]), 1 µg/mL (≈ 3.78 µM); in assay [4] it was 64 µg/mL (≈ 242 µM); in assay [5] it was 2 µg/mL (≈ 7.57 µM).

Regarding `CCCCCCCCC(C)(C)OC(=O)c1cnc(Cl)cn1`, the MIC in assay [1] was found to be 1 µg/mL (≈ 3.2 µM); in assay [2] it was 64 µg/mL (≈ 205 µM); in assay [3] (setting [7]) it was 0.125 µg/mL (≈ 0.4 µM); in assay [4], 64 µg/mL (≈ 205 µM); in assay [5], 1 µg/mL (≈ 3.2 µM).

Regarding `CCCCCC(C)OC(=O)c1cnc(Cl)cn1` (centres undefined), the MIC was 0.5 µg/mL (≈ 1.95 µM) in assay [1]; 32 µg/mL (≈ 125 µM) in assay [2]; 0.06 µg/mL (≈ 0.234 µM) in assay [3] (setting [7]); 32 µg/mL (≈ 125 µM) in assay [4]; < 0.125 µg/mL in assay [5].

With `CCCCCCCCCCOC(=O)c1cnc(Cl)cn1`, the minimal inhibitory concentration (MIC) turned out to be 0.25 µg/mL (≈ 0.837 µM) in assay [1]; 16 µg/mL (≈ 53.5 µM) in assay [2]; 0.5 µg/mL (≈ 1.67 µM) in assay [3] (setting [7]); 32 µg/mL (≈ 107 µM) in assay [4]; 0.5 µg/mL (≈ 1.67 µM) in assay [5].

With `CCCCCCCCCOC(=O)c1cnc(Cl)cn1`, the MIC in assay [1] is 1 µg/mL (≈ 3.51 µM); in assay [2], 16 µg/mL (≈ 56.2 µM); in assay [3] (setting [7]), < 0.03 µg/mL; in assay [4] it was 32 µg/mL (≈ 112 µM); in assay [5] it was 0.125 µg/mL (≈ 0.439 µM).

With `CCCCCCC(C)(CCCCC)OC(=O)c1cnc(Cl)cn1` (centres undefined), the MIC was 8 µg/mL (≈ 23.5 µM) in assay [1]; > 64 µg/mL in assay [2]; 2 µg/mL (≈ 5.87 µM) in assay [3] (setting [7]); > 64 µg/mL in assay [4]; 8 µg/mL (≈ 23.5 µM) in assay [5].

For the compound `CCCCCC(CC)OC(=O)c1cnc(Cl)cn1` (centres undefined), the MIC was 1 µg/mL (≈ 3.69 µM) in assay [1]; 256 µg/mL (≈ 945 µM) in assay [2]; 0.25 µg/mL (≈ 0.923 µM) in assay [3] (setting [7]); > 256 µg/mL in assay [4]; 0.125 µg/mL (≈ 0.462 µM) in assay [5].

On to `Cc1cnc(C(=O)O)cn1`, for which the minimum inhibitory concentration (MIC) in assay [1] is 64 µg/mL (≈ 463 µM); in assay [6], > 1020 µg/mL; in assay [3] (setting [7]) it was 64 µg/mL (≈ 463 µM); in assay [4] it was 1020 µg/mL (≈ 7410 µM); in assay [5], 1020 µg/mL (≈ 7410 µM).

`O=C(O)c1cnc(Cl)cn1`: the minimal inhibitory concentration (MIC) in assay [1] was 64 µg/mL (≈ 404 µM); in assay [6] it was > 1020 µg/mL; in assay [3] (setting [7]), 64 µg/mL (≈ 404 µM); in assay [5] it was 64 µg/mL (≈ 404 µM).

For the compound `Cc1ccc(C(C)OC(=O)c2cnc(Cl)cn2)cc1` (centres undefined), the minimum inhibitory concentration (MIC) in assay [1] was 1 µg/mL (≈ 3.61 µM); in assay [2], 16 µg/mL (≈ 57.8 µM); in assay [3] (setting [7]), 1 µg/mL (≈ 3.61 µM); in assay [4], 256 µg/mL (≈ 925 µM); in assay [5], 1 µg/mL (≈ 3.61 µM).

Take `O=C(OCCc1ccc(Cl)cc1)c1cnc(Cl)cn1`: the MIC is 32 µg/mL (≈ 108 µM) in assay [1]; 8 µg/mL (≈ 26.9 µM) in assay [2]; 2 µg/mL (≈ 6.73 µM) in assay [3] (setting [7]); 16 µg/mL (≈ 53.8 µM) in assay [4]; 0.5 µg/mL (≈ 1.68 µM) in assay [5].

In the case of `O=C(OC(c1ccccc1)c1ccccc1)c1cnc(Cl)cn1`, the MIC was 16 µg/mL (≈ 49.3 µM) in assay [1]; > 64 µg/mL in assay [2]; 16 µg/mL (≈ 49.3 µM) in assay [3] (setting [7]); > 64 µg/mL in assay [4]; 8 µg/mL (≈ 24.6 µM) in assay [5].

For the compound `O=C(Oc1ccc(F)cc1)c1cnccn1`, the MIC in assay [6] is 128 µg/mL (≈ 587 µM); in assay [3], 32 µg/mL (≈ 147 µM); in assay [3] (setting [7]), 32 µg/mL (≈ 147 µM); in assay [4], 128 µg/mL (≈ 587 µM); in assay [5], 64 µg/mL (≈ 293 µM).

As for `CCCCCCCC(OC(=O)c1cnc(Cl)cn1)C(C)C` (centres undefined), the MIC was 2 µg/mL (≈ 6.39 µM) in assay [1]; 256 µg/mL (≈ 818 µM) in assay [2]; 0.5 µg/mL (≈ 1.6 µM) in assay [3] (setting [7]); > 256 µg/mL in assay [4]; 0.25 µg/mL (≈ 0.799 µM) in assay [5].

For the compound `CCCCCCCCOC(=O)c1cnc(Cl)cn1`, the MIC is < 0.03 µg/mL in assay [1]; 16 µg/mL (≈ 59.1 µM) in assay [2]; 0.06 µg/mL (≈ 0.222 µM) in assay [3] (setting [7]); 16 µg/mL (≈ 59.1 µM) in assay [4]; < 0.03 µg/mL in assay [5].

As for `CCCCCOC(=O)c1cnc(Cl)cn1`, the minimal inhibitory concentration (MIC) is 0.25 µg/mL (≈ 1.09 µM) in assay [1]; 32 µg/mL (≈ 140 µM) in assay [2]; 0.06 µg/mL (≈ 0.262 µM) in assay [3] (setting [7]); 32 µg/mL (≈ 140 µM) in assay [4]; < 0.03 µg/mL in assay [5].

As to `COC(=O)c1cnc(Cl)cn1`, the MIC was determined as 8 µg/mL (≈ 46.4 µM) in assay [1]; 64 µg/mL (≈ 371 µM) in assay [2]; 4 µg/mL (≈ 23.2 µM) in assay [3] (setting [7]); 256 µg/mL (≈ 1480 µM) in assay [4]; 2 µg/mL (≈ 11.6 µM) in assay [5].

For `CCCCCCCCCCCC(C)OC(=O)c1cnc(Cl)cn1` (centres undefined), the MIC in assay [1] stood at 0.5 µg/mL (≈ 1.47 µM); in assay [2], 32 µg/mL (≈ 93.9 µM); in assay [3] (setting [7]), 2 µg/mL (≈ 5.87 µM); in assay [4], 256 µg/mL (≈ 751 µM); in assay [5] it was 0.06 µg/mL (≈ 0.176 µM).

For `C=CCOC(=O)c1cnc(Cl)cn1`, the minimal inhibitory concentration (MIC) was 1 µg/mL (≈ 5.04 µM) in assay [1]; 64 µg/mL (≈ 322 µM) in assay [2]; 1 µg/mL (≈ 5.04 µM) in assay [3] (setting [7]); 64 µg/mL (≈ 322 µM) in assay [4]; < 1 µg/mL in assay [5].

For `NC(=O)c1cnccn1` [PYRAZINAMIDE], the MIC in assay [1] is 32 µg/mL (≈ 260 µM); in assay [6], > 2050 µg/mL; in assay [3] (setting [7]) it was 16 µg/mL (≈ 130 µM); in assay [4], > 2050 µg/mL; in assay [5], 2050 µg/mL (≈ 16600 µM).

For the compound `O=C(O)c1cnccn1` [PYRAZINOIC ACID], the MIC in assay [1] is 32 µg/mL (≈ 258 µM); in assay [6], > 1020 µg/mL; in assay [3] (setting [7]) it was 32 µg/mL (≈ 258 µM); in assay [4], > 1020 µg/mL; in assay [5], 256 µg/mL (≈ 2060 µM).
